From ChEMBL document CHEMBL1148324 (J Med Chem, 2004) come the findings set out here.

What is called pEC50 is −log10 of the EC50, conventionally taken in molar units. A lower pEC50 goes with a high EC50.

For test [1], the species on record is Sus scrofa. Put plainly: Evaluated for change in heart rate from baseline at a plasma concentration of 95 nM in pigs. Format: functional. In outline: (§1)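 Conscious female Landrace/Yorkshire swine (~12 weeks, 14–20 kg), urethra obstructed with a 7.5 mm silver omega ring, telemeterized, held in a restraint cage with ear venous catheters. After a 30 min baseline, increasing doses are given i.v. (3 min infusion) at 30 min intervals. Plasma is sampled 15 min after each dose for LC/MS. MAP and HR are averaged in 5 min bins over each 30 min period, expressed as % change from baseline; n = 2–4.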

The species named for test [2] is Sus scrofa. Put plainly: Evaluated for change in mean arterial pressure from baseline at a plasma concentration of 95 nM in pigs. Format: functional. An outline of the steps: as §1
Test [3] addresses T1, Sulfonylurea receptors; K-ATP channels (Homo sapiens, UniProt O60706+Q09428+Q14654+Q15842). In words: Evaluated for K-ATP activity in terms of change in membrane potential through guinea pig bladder assay. The settings on record: target entry is the homologue from another species. Format: functional, Cavia porcellus.
The species entered for test [4] is Sus scrofa. In words: Evaluated for change in mean arterial pressure from baseline at a plasma concentration of 24 nM in pigs. The format is functional. An outline of the steps: as §1
The species named for test [5] is Sus scrofa. Put plainly: Evaluated for change in mean arterial pressure from baseline at a plasma concentration of 1.9 nM in pigs. The format is functional. An outline of the steps: as §1
In test [6] the target is T1, Sulfonylurea receptors; K-ATP channels. Put plainly: Evaluated for K-ATP activity in terms of stable twitch response through field-stimulated landrace pig detrusor assay. The format is functional, Sus scrofa. The settings on record: target entry is the homologue from another species.
Test [7] can be described thus: Selectivity expressed as the ratio of pEC50 (SLPD) and pEC50 (FSLPD). Format: functional.
The species entered for test [8] is Sus scrofa. In words: Evaluated for change in heart rate from baseline at a plasma concentration of 1.9 nM in pigs. The format is functional. In outline: as §1
The target in test [9] is T1, Sulfonylurea receptors; K-ATP channels. Put plainly: Evaluated for K-ATP activity as in vitro bladder relaxation in spontaneous Landrace pig detrusor strips (SLPD). The format is functional, Sus scrofa. The settings on record: target entry is the homologue from another species. In outline:
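Bladder strips taken near the trigonal region of Landrace pig bladder, contracting spontaneously (myogenic, no cholinergic component). Test agents added at increasing concentrations; the read-out is the reduction in area under the contraction curve.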

The species entered for test [10] is Sus scrofa. In words: Evaluated for change in heart rate from baseline at a plasma concentration of 24 nM in pigs. Format: functional. In outline:
as §1

Test [11] is filed under the species Sus scrofa. In words: Evaluated for change in heart rate from baseline at a plasma concentration of 167 nM in pigs. Format: functional. In outline:
as §1

Test [12] is filed under the species Sus scrofa. Put plainly: Evaluated for change in mean arterial pressure from baseline at a plasma concentration of 167 nM in pigs. The format is functional. In outline: as §1
The species named for test [13] is Sus scrofa. In words: Evaluated for change in heart rate from baseline at a plasma concentration of 44 nM in pigs. The format is functional. In outline: as §1
For test [14], the species on record is Sus scrofa. In words: Evaluated for change in mean arterial pressure from baseline at a plasma concentration of 44 nM in pigs. The format is functional. An outline of the steps:
as §1

Test [15] is filed under the species Sus scrofa. In words: Evaluated for change in heart rate from baseline at a plasma concentration of 12 nM in pigs. Format: functional. An outline of the steps: as §1
The species entered for test [16] is Sus scrofa. In words: Evaluated for change in mean arterial pressure from baseline at a plasma concentration of 12 nM in pigs. The format is functional. An outline of the steps:
as §1

The target of test [17] is T1, Sulfonylurea receptors; K-ATP channels. In words: Evaluated for K-ATP activity as stable twitch response through field-stimulated landrace pig detrusor assay (FSLPD). Format: functional, Sus scrofa. The settings on record: target entry is the homologue from another species.

SMILES strings stand for the structures. pEC50: −log10 of the molar value.

With `O=C1CCCC2=C1[C@H](c1ccc(F)c(Br)c1)C1=C(CCS1(=O)=O)N2`, the entries for the “Delta HR” value in the test listed under Sus scrofa [1], in the test filed under Sus scrofa [8] and in the test filed under Sus scrofa [10] were 56%, 6.2% and 3.5%, respectively. For the same molecule, the “Delta MAP” value in the test listed under Sus scrofa [2] is given as -27%; in the test filed under Sus scrofa [4] it was -6.9%; in the test listed under Sus scrofa [5] it was -5.4%. In addition, the pEC50 in test [3] was 6.91; in test [6], 6.63; in [9], 7.64. For the same molecule, the Selectivity in test [7] was 10.
Consider `CC1(C)Oc2ccc(C#N)cc2[C@H](N2CCCC2=O)[C@H]1O` (single isomer, unassigned) [(-)-CROMAKALIM], for which the “Delta HR” value amounted to 47% in the test listed under Sus scrofa [11], 38% in the test filed under Sus scrofa [13] and 13% in the test filed under Sus scrofa [15]. Also, the “Delta MAP” value is on record as -33% in the test filed under Sus scrofa [12], -12% in the test listed under Sus scrofa [14] and -6.3% in the test filed under Sus scrofa [16].
As to `O=C1CCCC2=C1[C@@H](c1ccc(F)c(Br)c1)C1=C(CCS1(=O)=O)N2`, the pEC50 was 7.36 in test [3], 7.16 in test [17] and 7.90 in test [9]. In test [7], the Selectivity was found to be 5.5.
